Among the data in the RNAGym collection of RNA variant scans (doi:10.1101/gad.245936.114) are nonsense suppression values, retold here.

This sample holds only a part of the variants without activity.

B1: tRNA (parent)
chain: CUCUCGGUAGCCAAGUUGGUUUAAGGCGCAAGACUUUAAUUUAUCACUACGAAAUCUUGAGAUCGGGCGUUCGACUCGCCCCCGGGAGAUUUUUUCCUCGAGCAA

Variants of B1 are the subject of the series. Kind of series: nonsense suppression (GFP-seq) (ratio to wild type); higher = more function; SUP4oc tRNA, yeast GFP reporter sort-seq. In a few lines:
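Sorted GFP/RFP bins of yeast were each Illumina-sequenced with a phred ≥30 cutoff; the cells held a genome-integrated ochre-suppressor tRNA variant from a library with ~3% random mutations, a galactose-driven GFP ochre reporter, and RFP. Culture was in raffinose/galactose medium containing 80 mg/L adenine. Nonsense suppression, termed GFPSEQ, is the median GFP/RFP of the bins weighted by each variant's estimated cell share per bin, relative to the unmutated parent tRNA, for variants reaching ≥100 reads and ≥30 cells.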
Take C27G A31G A54U U70C G84A: the nonsense suppression was no more than 0.026.
For the variant G25U A60G G61A, the nonsense suppression is no more than 0.026.
Turning to G28C C34A C68G A89G, the nonsense suppression was no more than 0.026.
As to G28C C34A C68G A89U, the nonsense suppression was no more than 0.026.
The same measure for G28C A60C: 0.235.
As to C27U A31U, the nonsense suppression is 0.0324.
The same measure for G25U G73U: no more than 0.026.
Take G26C C81U: the nonsense suppression is no more than 0.026.
With A23U G25U G69C the figure was no more than 0.026; with A24C A30U, 0.11.
With C27U C75A the figure was 0.641; with A24G A31U C34U A74G, no more than 0.026; with A24C C64G, no more than 0.026.
With A24G A30U U70G C72A the figure was no more than 0.026.
C27U U55C C56A G88U: the nonsense suppression was no more than 0.026.
G25U C56A G86U: the nonsense suppression was no more than 0.026.
For C27G G28A, the nonsense suppression is no more than 0.026.
As for G25A C29A G84C, the nonsense suppression is 0.027.
A24G C79G G86C: the nonsense suppression is no more than 0.026.
With G26U A31G A54U U57C G73C the figure was no more than 0.026; with C27U U58A G59A, no more than 0.026.
In the case of A24U U58C G85A, the nonsense suppression was no more than 0.026.
With G28C A89G the figure was 0.0403; with G25U A54U G78C, no more than 0.026; with G25A G26U C56G, 0.0585.
For G28A G66C A87U, the nonsense suppression was no more than 0.026.
With A24U C29A C79U the figure was no more than 0.026; with A23U G78U, 0.0382; with G26U U71C, no more than 0.026.
In the case of A23G G85U, the nonsense suppression worked out at 0.0779.
Consider A24G C75A, for which the nonsense suppression came to 0.24.
Consider A24G C75U, for which the nonsense suppression worked out at 0.185.
As for G26U C34U, the nonsense suppression is no more than 0.026.
The same measure for G28C G59A: no more than 0.026; for A23G G78A: 0.0355; for A23G G78U: 0.0956.
The same measure for A23U A31G A33G G67C: no more than 0.026; for C27U G85A: 0.207; for A23U A30U: 0.0282.
With G25A A30C the figure was no more than 0.026; with A24U U55C, 0.104.
For G25C A30G A33U, the nonsense suppression was no more than 0.026.
With G25C C27G the figure was no more than 0.026; with G28C A33U C82U A89U, no more than 0.026.
Regarding A24C U71A G78C C80A A87G, the nonsense suppression is no more than 0.026.
As to A24C U71A G78C C80A A87U, the nonsense suppression was no more than 0.026.
G28A C68U: the nonsense suppression came to 1.17.
The same measure for A24C G26U: 0.038; for A23U G32C U57C C81A: no more than 0.026; for G25U A60C: no more than 0.026.
A24U A62U: the nonsense suppression is 0.0332.
The same measure for A24U A62G: 0.0414; for A24U A62C: no more than 0.026; for A24G U35G: no more than 0.026.
The same measure for G26U G61A: no more than 0.026; for G28A C82U: 1.15; for A24G G61A U76C: 0.0509.
For the variant C27U G65U, the nonsense suppression was no more than 0.026.
C27U G65A: the nonsense suppression turned out to be 0.0374.
With G26C C34U G61A C82A G85C G86A the figure was no more than 0.026; with A23U A31G, no more than 0.026; with A24C, 1.13.
The same measure for A24U: 0.487; for A24G: 0.188; for G25U C75U: no more than 0.026.
The same measure for C27A A62C: 0.349; for G25U U58G C68G: no more than 0.026; for C27G C79A: no more than 0.026.
For G28A U63C G85U, the nonsense suppression came out at 0.0331.
The same measure for G28C G78A: 0.0288; for G28C G78C: no more than 0.026.
For G28C G61C, the nonsense suppression was 0.386.
The same measure for C27A A87U: no more than 0.026.
With C27A G61U G86U the figure was no more than 0.026; with C27A U35C G66C G88C, no more than 0.026.
For the variant C27U U71C C77G, the nonsense suppression is no more than 0.026.
Turning to A24C C68U, the nonsense suppression was determined as 0.765.
C27G A87G: the nonsense suppression is 0.0273.
The same measure for G25U G61A C82G G88U: no more than 0.026.
As to C27U A74C, the nonsense suppression is 0.0355.
With A23U C80G, the nonsense suppression was no more than 0.026.
With A24G C29U the figure was 0.0384; with A23U C56G U70C, no more than 0.026.
The same measure for A23U C75A: no more than 0.026; for A23G U55G: no more than 0.026.
As to A23G U55C, the nonsense suppression stood at 0.0273.
Turning to A24U C72G, the nonsense suppression turned out to be 0.03.
With G26C C29U G67U the figure was no more than 0.026; with G26U G88C, no more than 0.026; with G25U C34A U71A U76A, no more than 0.026.
The same measure for G26A U70A: no more than 0.026; for A24C A30U A54C U58G C75A: 0.783.
For the variant A24C G85U, the nonsense suppression came to 0.258.
Take A24C C79U: the nonsense suppression stood at 0.209.
The same measure for G28C C79A G85C: 0.0328; for G25C A30U: 0.0299; for G28A G84A G86C: no more than 0.026.
With A24C C34G C56U, the nonsense suppression was no more than 0.026.
Turning to C27U A54C, the nonsense suppression amounted to 0.0314.
In the case of C27U A54U, the nonsense suppression worked out at 0.104.
The same measure for C27A C29A U71C C79U: no more than 0.026; for G26U U71G G85U: no more than 0.026.
With G26A A31C the figure was no more than 0.026.
With A24C G78U the figure was 0.0343.
On to A24C G78A, for which the nonsense suppression is 0.112.
The same measure for G28C U71C: 0.112; for G25C A31C G73A: no more than 0.026.
With A23U G86A the figure was no more than 0.026; with G26C G61A, no more than 0.026; with G28A U35G G65U G73A C80U, no more than 0.026.
The same measure for G25C C77U C80G: no more than 0.026; for C27G U57C G86C: no more than 0.026.
As for G25C C68U, the nonsense suppression amounted to 0.031.
With A23U G67A, the nonsense suppression is no more than 0.026.
Take A24U C29U: the nonsense suppression is 0.233.
With C27G U71G the figure was no more than 0.026; with C27G A33U C34G C83G G85A, no more than 0.026.
With A24C G26A A30U C80G C81G the figure was no more than 0.026; with C27A G59U, no more than 0.026.
The same measure for G26C U57A G73A: no more than 0.026.
Take G25U U63G: the nonsense suppression was found to be 0.0371.
With A24C U58G G86U the figure was no more than 0.026.
The same measure for G26A G65A G86A: no more than 0.026; for A24U U76C: 0.131; for A24C U70A: no more than 0.026.
The same measure for A24U C82U: 0.0571; for A24U U35G A89G: no more than 0.026.
A23U U63A: the nonsense suppression stood at 0.207.
For the variant G26U G69U C79U, the nonsense suppression is no more than 0.026.
For the variant C27U A31C G61C, the nonsense suppression was no more than 0.026.
The same measure for A23U U55C A60C G69U G85C: no more than 0.026; for A24U U35A: no more than 0.026; for A24U A60G G65U G88C A89G: no more than 0.026.
Take G26U C64G: the nonsense suppression was no more than 0.026.
For the variant A24C G84A, the nonsense suppression amounted to 0.478.
The same measure for G28C G67A: 0.0635; for C27U G59U G61U G66U: no more than 0.026.
With C27U U35A U58A G65A G78C the figure was no more than 0.026.
With G28C G61A U63C the figure was 0.041; with A24G U63G C80A G85C, no more than 0.026.
In the case of A24U A30C C83A, the nonsense suppression is no more than 0.026.
For G28A C34G G59A, the nonsense suppression was no more than 0.026.
With A24C G25C A62U the figure was no more than 0.026; with G25A G61A G84C, no more than 0.026.
On to C27G U57C U58G G66A C68G, for which the nonsense suppression is no more than 0.026.
The same measure for G28A G78C: 0.0938.
With G25A U70C G73U the figure was no more than 0.026; with G28A C56G A89C, no more than 0.026; with A24G U55C, 0.0553.
With A24C U57A the figure was 0.0454.
As for G25A G32U, the nonsense suppression is no more than 0.026.
Turning to A24C G67U, the nonsense suppression stood at 0.0289.
On to C27A U55G G61A C83G, for which the nonsense suppression is no more than 0.026.
A23U A60G: the nonsense suppression amounted to 0.0537.
The same measure for G26A U71G: no more than 0.026; for A24C A89C: 0.0925; for G28C C34U: no more than 0.026.
The same measure for C27G U57C G59U G86U: no more than 0.026; for G28A G67A: 0.209.
As to G25C U63A, the nonsense suppression is no more than 0.026.
As to A24C C72U, the nonsense suppression amounted to 0.0288.
The same measure for A24C C72G: 0.0618; for A24C G73C G84C: no more than 0.026; for A24U A31G: 0.229.
On to C27G A74C G86A, for which the nonsense suppression is no more than 0.026.
With A24U C80U the figure was 0.192; with A24G U70G, no more than 0.026.
